Most compounds without a hit are left out; they make up all but 3.1% or so of the library.
Ecoli rRNA inh: reduced GFP signal of wild-type E. coli, primary screen, bacterial rRNA inhibitor project, GFP/RFP fluorescence, OD600, single point; hit rate 1.6% among 350,000; E. coli WT GFP vs humanized-ribosome RFP mutants, 24 h; stronger effect = lower value; DMSO median 0, no signal -100; GFP signal change (wild-type ribosome), % (test concentration not listed);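 active means significant combined selectivity score with lowered wild-type GFP, culture density cut under 30%, mutant RFP and density less affected; inactive means any of these conditions unmet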
S100A4 inh HTS: inhibitors of S100A4-myosin IIA peptide binding, primary screen, biochemical, fluorescence polarization, TAMRA-MyoIIA peptide. inhibition, % at 10.7 µM. hit rate 0.14% among 360,000. AID 652163, 2013;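 active means mean inhibition of at least 70% across replicates, with every replicate also reaching that level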
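Test system: S100A4 monomer protein; Medium: HEPES pH 7.2 with CaCl2, KCl, NaCl, DTT, Triton; Probe or stimulus: TAMRA-labelled myosin IIA heavy-chain peptide probe, 5 nM; Doses: one dose per compound; Times: polarization read 5 min after assay mix addition, stable 5–60 min; Benchmarks: neutral control DMSO, positive control TFP.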
ERAP1 inh: human ERAP1 aminopeptidase inhibitors, primary screen, biochemical, single point, plate reader. recombinant ERAP1, Leu-AMC fluorescence, 60 min. inhibition, % at 10.7 µM. hit rate 0.15% among 340,000. AID 652197, 2013;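 active means mean replicate inhibition of at least 30%, or all replicates individually reaching that 30% level; inactive means mean below 30% and not every replicate reaching it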;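 further: 0% = neutral control wells and 100% = L-leucinethiol positive control wells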
Target sequence (Q9NZ08 whole entry, looked up): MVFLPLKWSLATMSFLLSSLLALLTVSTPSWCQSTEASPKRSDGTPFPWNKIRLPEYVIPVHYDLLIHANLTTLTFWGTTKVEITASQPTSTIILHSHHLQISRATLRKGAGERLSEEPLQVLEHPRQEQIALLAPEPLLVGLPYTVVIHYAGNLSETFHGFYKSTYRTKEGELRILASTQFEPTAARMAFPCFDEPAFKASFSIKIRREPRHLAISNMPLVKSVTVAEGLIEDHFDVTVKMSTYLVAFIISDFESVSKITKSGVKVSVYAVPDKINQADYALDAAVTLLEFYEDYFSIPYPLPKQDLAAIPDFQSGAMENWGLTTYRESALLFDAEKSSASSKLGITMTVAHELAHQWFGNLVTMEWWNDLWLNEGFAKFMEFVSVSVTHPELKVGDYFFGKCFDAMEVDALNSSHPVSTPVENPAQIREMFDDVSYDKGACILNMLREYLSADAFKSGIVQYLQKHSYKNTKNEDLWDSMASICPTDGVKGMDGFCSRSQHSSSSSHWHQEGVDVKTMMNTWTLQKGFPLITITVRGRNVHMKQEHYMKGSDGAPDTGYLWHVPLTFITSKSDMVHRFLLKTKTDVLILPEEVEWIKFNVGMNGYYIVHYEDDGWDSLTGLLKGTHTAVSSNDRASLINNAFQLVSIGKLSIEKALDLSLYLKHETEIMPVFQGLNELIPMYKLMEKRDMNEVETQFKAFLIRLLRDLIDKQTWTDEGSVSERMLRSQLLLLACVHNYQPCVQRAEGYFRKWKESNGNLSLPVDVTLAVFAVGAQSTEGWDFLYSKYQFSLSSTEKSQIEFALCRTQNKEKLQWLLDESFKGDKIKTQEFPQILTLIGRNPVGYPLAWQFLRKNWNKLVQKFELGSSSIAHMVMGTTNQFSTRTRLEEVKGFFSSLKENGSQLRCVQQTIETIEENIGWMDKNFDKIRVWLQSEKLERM
SIRT5 block: SIRT5 desuccinylase inhibitors, primary screen, biochemical, fluorescence imaging, single point, set 5; inhibition, % at 15 µM; hit rate 1.1% among 330,000; NAD-dependent protein deacylase sirtuin-5, mitochondrial (Homo sapiens), Q9NXA8; AID 652115, 2013; Purified SirT5, succinyl-peptide AMC, trypsin-coupled fluorescence; in the data active means inhibition above about 15%
CFTR F508del cor: F508del CFTR correction, initial screen, CFBE line, single point. hit rate 0.36% among 350,000. CFBE cells, YFP halide quenching; stimulated with forskolin plus potentiator P3; % fluorescence drop versus neutral controls. activity (quench increase), % at 7.58 µM;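 active means mean added fluorescence quench of at least 8% versus neutral control, with both replicates also reaching 8%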;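 further: cells transiently co-express mutant CFTR-F508del with the halide-sensitive YFP; corrector assay measuring rescue of mutant channel to the surface after 24 h compound exposure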
Numbers without * were called inactive.

For C[C@@H]1CN([C@H](C)CO)C(=O)Cc2cc(NC(=O)Nc3ccc(F)cc3)ccc2O[C@@H]1CN(C)S(=O)(=O)c1ccc(F)cc1 the results were Ecoli rRNA inh 0, S100A4 inh HTS -5, ERAP1 inh -1, SIRT5 block 5 and CFTR F508del cor -3.
Cc1noc(NS(=O)(=O)c2ccc(N/C=C\C(=O)c3ccc(F)cc3)cc2)c1C was read as Ecoli rRNA inh 13, S100A4 inh HTS 10, ERAP1 inh 9 and SIRT5 block 2.
C[C@@H]1CN([C@H](C)CO)C(=O)c2cccc(NC(=O)C3CC3)c2O[C@@H]1CN(C)C was read as Ecoli rRNA inh 3, S100A4 inh HTS 2, ERAP1 inh -4, SIRT5 block 3 and CFTR F508del cor 3.
S=c1[nH]nc(-c2ccccc2)n1/N=C/c1cccs1 was read as Ecoli rRNA inh -19*, S100A4 inh HTS 2 and ERAP1 inh 0.
Screening C[C@@H]1CN([C@@H](C)CO)S(=O)(=O)c2ccc(C3=CCCC3)cc2O[C@@H]1CN(C)S(=O)(=O)c1ccc(F)cc1 returned Ecoli rRNA inh 7, S100A4 inh HTS 4, ERAP1 inh 0, SIRT5 block -1 and CFTR F508del cor -6.
CO[C@H]1CN(C)C(=O)c2cc(NS(=O)(=O)c3ccc(Cl)cc3)ccc2OC[C@@H](C)N(C(=O)NC(C)C)C[C@@H]1C was read as Ecoli rRNA inh 2 and CFTR F508del cor 2.
Screening COC(=O)[C@H]1[C@H](CO)[C@H]2Cn3c(ccc(-c4ccccc4F)c3=O)[C@H]2N1Cc1ccccc1 returned Ecoli rRNA inh -3, S100A4 inh HTS -2, ERAP1 inh 0, SIRT5 block 3 and CFTR F508del cor 2.
`CC(C)n1c(O)c(N=Nc2ccc(Cl)c(C(=O)O)c2)c2ccccc21` gave Ecoli rRNA inh -18*, S100A4 inh HTS 7, ERAP1 inh 20, SIRT5 block 7 and CFTR F508del cor 0.
O=C(C1CCOCC1)N1CC2(C1)[C@@H](c1ccccc1)[C@@H](CO)N2CCC(F)(F)F was read as Ecoli rRNA inh 3, S100A4 inh HTS 4, ERAP1 inh -2, SIRT5 block 26* and CFTR F508del cor -5.
Screening CCCCCCc1ccc(OCC(=O)OC)cc1OCC(=O)OC returned Ecoli rRNA inh -11, S100A4 inh HTS 6, ERAP1 inh 2, SIRT5 block 23* and CFTR F508del cor -1.
C[C@H]1CN([C@@H](C)CO)C(=O)c2cc(-c3cccc(C#N)c3)cnc2O[C@@H]1CN(C)Cc1cccnc1 was read as Ecoli rRNA inh 2, S100A4 inh HTS 128*, ERAP1 inh 2, SIRT5 block 0 and CFTR F508del cor 0.
For C=CCn1c(SCC(=O)NC23CC4CC(CC(C4)C2)C3)nc2cc(C(=O)O)ccc2c1=O the results were Ecoli rRNA inh -23*, S100A4 inh HTS -56, ERAP1 inh 2, SIRT5 block -5 and CFTR F508del cor 5.
`C[C@@H]1CN([C@H](C)CO)C(=O)c2cc(N(C)C)ccc2O[C@@H](C)CCCCO[C@H]1CN(C)C(=O)Nc1cccc2ccccc12` gave S100A4 inh HTS -5, ERAP1 inh 0, SIRT5 block 0 and CFTR F508del cor -1.
Screening CC(Oc1ccccc1)C(=O)Nc1nnc(C2CCCCC2)s1 (stereo unspecified) returned Ecoli rRNA inh -10, S100A4 inh HTS -9, ERAP1 inh -1, SIRT5 block 22* and CFTR F508del cor 4.
COc1ccc2c3c([nH]c2c1)[C@H](CO)N(S(=O)(=O)c1cn(C)cn1)CC31CCN(Cc2ccccc2F)CC1 was read as Ecoli rRNA inh -2, S100A4 inh HTS 13, ERAP1 inh -2, SIRT5 block 6 and CFTR F508del cor 0.
`Cc1nn(C(C)(C)C)c(C)c1/C=N/OC(=O)Nc1ccc(Cl)cc1` gave Ecoli rRNA inh -27*, S100A4 inh HTS 1, ERAP1 inh -2, SIRT5 block -1 and CFTR F508del cor 0.
C[C@@H]1CN([C@@H](C)CO)S(=O)(=O)c2ccc(C#Cc3cccc(F)c3)cc2O[C@@H]1CN(C)C(=O)NC1CCCCC1 was read as Ecoli rRNA inh -1 and CFTR F508del cor 6.
For COCC(=O)N(C[C@@H]1N[C@@H](CO)[C@@H]1c1ccc(C2=CCCCC2)cc1)C(C)C the results were Ecoli rRNA inh 5, S100A4 inh HTS 11, ERAP1 inh 1, SIRT5 block 0 and CFTR F508del cor -5.
For Cn1c(=O)c2c(nc(CCc3ccccc3)n2C)n(C)c1=O the results were Ecoli rRNA inh 0, S100A4 inh HTS 1, ERAP1 inh 1 and CFTR F508del cor 3.
For CS(=O)(=O)N1CCc2cc(NC(=O)c3ccc(Cl)cc3Cl)ccc21 the results were Ecoli rRNA inh -24*, S100A4 inh HTS -2, ERAP1 inh 1, SIRT5 block -3 and CFTR F508del cor 3.
O=C(Nc1nnc(C2CC2)s1)c1cc(S(=O)(=O)N2CCCCC2)ccc1N1CCOCC1 was read as Ecoli rRNA inh -4, S100A4 inh HTS 6, SIRT5 block 3 and CFTR F508del cor -2.
Screening COc1ccc(Cn2c(O)c(C=Nc3ccc(C)cc3)c3ccccc3c2=O)cc1 returned Ecoli rRNA inh 11, S100A4 inh HTS -6, ERAP1 inh -1, SIRT5 block 2 and CFTR F508del cor -4.
Nc1c(Cl)cc(-c2csc(N3CCCC3c3nc4cc(Cl)c(N5CCCCC5)cc4n3CCCO)n2)cc1Cl (stereo unspecified) was read as Ecoli rRNA inh -3, S100A4 inh HTS -8, ERAP1 inh 0, SIRT5 block 15* and CFTR F508del cor -6.
Screening C[C@H](CO)N1C[C@H](C)[C@@H](CN(C)CC2CCCCC2)Oc2ccc(NS(=O)(=O)c3ccc(Cl)cc3)cc2CC1=O returned Ecoli rRNA inh -32, S100A4 inh HTS 10, ERAP1 inh -2, SIRT5 block 18* and CFTR F508del cor 0.
Screening COc1ccc(C#Cc2ccc3c(c2)O[C@@H](CN(C)C(C)=O)[C@@H](C)CN([C@@H](C)CO)S3(=O)=O)cc1 returned Ecoli rRNA inh -6, S100A4 inh HTS -3, ERAP1 inh 0, SIRT5 block 3 and CFTR F508del cor 2.

From PubChem BioAssay
